Laboratory results from ChEMBL document CHEMBL3124926, “Identification of highly efficacious glucocorticoid receptor agonists with a potential for reduced clinical bone side effects” (J Med Chem, 2014).

Key:
[1] = molecular target: T1, Glucocorticoid receptor (Homo sapiens) (UniProt P04150); experiment: Agonist activity at glucocorticoid receptor in human […] cells assessed as suppression of vitamin D-induced osteocalcin production at 2 uM after 48 hrs by Gla-type osteocalcin ELISA relative to dexomethasone; type: cell-based
T1 sequence (whole entry): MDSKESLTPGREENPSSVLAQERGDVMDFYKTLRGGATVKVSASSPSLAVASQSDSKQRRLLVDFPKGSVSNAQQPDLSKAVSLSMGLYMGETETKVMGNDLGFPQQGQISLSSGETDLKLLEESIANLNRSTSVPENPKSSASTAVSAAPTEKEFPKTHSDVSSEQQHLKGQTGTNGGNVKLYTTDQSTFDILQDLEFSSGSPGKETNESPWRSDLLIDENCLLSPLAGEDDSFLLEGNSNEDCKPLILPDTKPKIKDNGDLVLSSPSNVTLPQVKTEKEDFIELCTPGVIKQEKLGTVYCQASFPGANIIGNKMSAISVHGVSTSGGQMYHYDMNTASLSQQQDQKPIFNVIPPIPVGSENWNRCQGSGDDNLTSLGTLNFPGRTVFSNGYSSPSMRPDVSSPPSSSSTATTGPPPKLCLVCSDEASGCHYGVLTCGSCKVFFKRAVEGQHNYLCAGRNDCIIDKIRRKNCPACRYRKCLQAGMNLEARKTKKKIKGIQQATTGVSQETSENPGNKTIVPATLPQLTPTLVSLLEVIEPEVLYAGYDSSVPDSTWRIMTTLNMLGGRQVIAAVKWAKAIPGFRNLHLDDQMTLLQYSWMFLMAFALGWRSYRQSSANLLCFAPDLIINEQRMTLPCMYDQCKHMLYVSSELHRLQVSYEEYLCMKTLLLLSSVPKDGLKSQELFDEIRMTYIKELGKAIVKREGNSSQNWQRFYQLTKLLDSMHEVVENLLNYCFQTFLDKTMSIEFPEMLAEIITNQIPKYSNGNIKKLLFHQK
Outline: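 MG-63 human osteosarcoma cells plated at 20000/well in DMEM/F-12 with 1% charcoal-filtered FBS and 10 μg/mL vitamin C. Medium refreshed next day, then vitamin D (10 nM final) added with compound (2 × 10−6 to 10−10 M), duplicates. Incubated 48 h at 37 °C; supernatant osteocalcin measured by Gla-type ELISA. Vitamin D-only wells = 100%. Max efficacy at 2 μM is relative to dexamethasone (100%).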

Glucocorticoid receptor [2] = molecular target: T2, Glucocorticoid receptor (Homo sapiens, UniProt P04150); experiment: Competitive binding affinity to glucocorticoid receptor (unknown origin) expressed in baculovirus-infected cell system after 1 hr by fluorescence polarization assay in presence of tetramethylrhodamine-labeled dexamethasone
T2 sequence (P04150 whole entry): T1 sequence (whole entry)
Outline: (§1)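 Lysates of baculovirus-infected insect cells co-expressing receptor with HSP-70, HSP-90 and p23 (GR diluted 300-fold, MR 17-fold). Probe 5 nM tetramethylrhodamine-dexamethasone in TES/KCl/molybdate/EDTA/CHAPS/glycerol/DTT buffer, pH 7.4, 1% DMSO. 1 h at room temperature in the dark; fluorescence polarization read (ex 550/em 580 nm). Background set with 2 μM dexamethasone. IC50 from duplicate 11-point curves, four-parameter fit, mean of at least two determinations.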

[3] = molecular target: T1, Glucocorticoid receptor (Homo sapiens); experiment: Transrepression activity at glucocorticoid receptor in human fibroblasts assessed as inhibition of IL-1-induced IL-6 production at 2 uM after 18 to 24 hrs relative to dexomethasone
Outline: (§2)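 Human foreskin fibroblasts grown in Iscove's medium with 10% charcoal/dextran-treated FBS, plated at 20000/well two days before. Medium replaced, then compound (0.4% DMSO final) and recombinant human IL-1 (1 ng/mL final) added. 18–24 h at 37 °C; IL-6 in medium quantified by electrochemiluminescence, DELFIA or ELISA. IC50 by four-parameter fit of duplicate 11-point curves. Efficacy relative to dexamethasone (100%); top concentration 2 μM.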

Glucocorticoid receptor [4] = molecular target: T2, Glucocorticoid receptor; experiment: Transrepression activity at glucocorticoid receptor in human fibroblasts assessed as inhibition of IL-1-induced IL-6 production after 18 to 24 hrs; outline: as §2
[5] = molecular target: T3, Mineralocorticoid receptor (Homo sapiens, UniProt P08235); experiment: Competitive binding affinity to mineralocorticoid receptor (unknown origin) expressed in baculovirus-infected cell system after 1 hr by fluorescence polarization assay in presence of tetramethylrhodamine-labeled dexamethasone; outline: as §1
T3 sequence (P08235 whole entry): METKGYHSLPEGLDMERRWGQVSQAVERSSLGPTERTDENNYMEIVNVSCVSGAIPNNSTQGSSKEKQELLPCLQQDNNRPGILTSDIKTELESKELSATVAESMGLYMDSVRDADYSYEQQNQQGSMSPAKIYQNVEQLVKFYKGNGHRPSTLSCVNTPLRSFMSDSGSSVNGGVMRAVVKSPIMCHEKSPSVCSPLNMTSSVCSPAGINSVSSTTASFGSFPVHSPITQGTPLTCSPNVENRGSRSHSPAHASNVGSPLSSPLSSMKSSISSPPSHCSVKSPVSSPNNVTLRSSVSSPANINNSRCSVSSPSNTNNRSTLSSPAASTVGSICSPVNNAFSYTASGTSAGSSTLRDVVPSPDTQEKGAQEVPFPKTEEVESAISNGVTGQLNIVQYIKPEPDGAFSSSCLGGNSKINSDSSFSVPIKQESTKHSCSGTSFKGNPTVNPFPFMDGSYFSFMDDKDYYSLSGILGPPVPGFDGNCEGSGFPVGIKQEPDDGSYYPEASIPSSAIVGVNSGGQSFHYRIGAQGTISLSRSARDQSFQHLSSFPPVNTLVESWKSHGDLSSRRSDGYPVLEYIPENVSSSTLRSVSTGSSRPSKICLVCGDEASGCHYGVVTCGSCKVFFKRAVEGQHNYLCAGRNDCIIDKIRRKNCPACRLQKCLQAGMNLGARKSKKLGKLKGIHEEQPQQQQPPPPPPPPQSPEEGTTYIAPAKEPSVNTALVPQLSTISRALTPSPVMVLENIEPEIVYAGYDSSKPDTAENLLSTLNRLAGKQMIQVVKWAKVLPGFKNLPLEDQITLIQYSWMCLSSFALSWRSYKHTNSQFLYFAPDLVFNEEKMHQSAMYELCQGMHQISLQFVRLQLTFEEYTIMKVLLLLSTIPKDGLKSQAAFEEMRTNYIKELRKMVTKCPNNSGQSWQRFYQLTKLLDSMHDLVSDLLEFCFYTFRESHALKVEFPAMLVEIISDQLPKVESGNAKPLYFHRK

Progesterone receptor = molecular target: T4, Progesterone receptor (Homo sapiens, UniProt P06401); experiment: Competitive binding affinity to progesterone receptor (unknown origin) expressed in baculovirus-infected cell system after 1 hr by fluorescence polarization assay in presence of tetramethylrhodamine-labeled RU-486
T4 sequence (P06401 whole entry): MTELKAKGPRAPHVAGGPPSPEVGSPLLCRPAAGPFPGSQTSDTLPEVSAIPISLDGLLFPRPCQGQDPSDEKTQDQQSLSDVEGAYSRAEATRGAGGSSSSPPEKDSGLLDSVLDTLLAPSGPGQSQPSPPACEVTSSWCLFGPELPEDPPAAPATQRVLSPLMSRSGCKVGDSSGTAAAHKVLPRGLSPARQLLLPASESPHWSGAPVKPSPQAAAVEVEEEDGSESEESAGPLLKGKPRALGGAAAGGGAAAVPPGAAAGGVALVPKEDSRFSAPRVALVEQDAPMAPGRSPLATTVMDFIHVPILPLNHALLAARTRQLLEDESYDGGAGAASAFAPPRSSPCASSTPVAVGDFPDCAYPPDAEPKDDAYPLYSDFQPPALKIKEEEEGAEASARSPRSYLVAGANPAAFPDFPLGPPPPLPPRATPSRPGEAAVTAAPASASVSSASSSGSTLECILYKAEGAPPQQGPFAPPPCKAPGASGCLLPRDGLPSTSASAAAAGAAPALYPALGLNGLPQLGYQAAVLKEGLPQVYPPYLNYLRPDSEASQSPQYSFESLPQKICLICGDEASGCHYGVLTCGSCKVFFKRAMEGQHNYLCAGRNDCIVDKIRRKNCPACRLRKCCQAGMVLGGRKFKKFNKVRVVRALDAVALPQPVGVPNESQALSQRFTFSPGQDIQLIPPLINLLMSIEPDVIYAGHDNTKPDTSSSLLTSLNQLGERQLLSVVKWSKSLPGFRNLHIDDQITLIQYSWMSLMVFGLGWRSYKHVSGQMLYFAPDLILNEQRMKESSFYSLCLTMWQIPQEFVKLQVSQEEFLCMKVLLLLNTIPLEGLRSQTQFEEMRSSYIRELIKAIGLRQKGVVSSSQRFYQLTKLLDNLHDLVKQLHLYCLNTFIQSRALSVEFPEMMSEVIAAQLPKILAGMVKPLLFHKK
Outline: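 PR from lysate of insect cells infected with receptor baculovirus alone, diluted 13-fold. Probe 5 nM tetramethylrhodamine-labeled RU-486 in pH 7.4 TES/KCl/molybdate buffer with 1% DMSO. 1 h at room temperature in the dark, then fluorescence polarization (ex 550/em 580 nm). Background set with 2 μM RU-486. IC50 from duplicate 11-point curves, four-parameter logistic fit, mean of at least two determinations.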

[6] = molecular target: T1, Glucocorticoid receptor (Homo sapiens); experiment: Agonist activity at glucocorticoid receptor in human HeLa cells transfected with luciferase gene linked to MMTV promoter assessed as induction of luciferase transactivation activity at 2 uM after 6 hrs by luminescence assay; type: cell-based
Outline: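 HeLa cells stably carrying an MMTV-luciferase construct, plated the day before at 25000/well in DMEM with 3% FBS. Medium replaced, then compound added (0.2% DMSO final); 1 μM dexamethasone wells = 100% induction, vehicle = background. Incubated 6 h at 37 °C, 5% CO2. Luminescence read after lysis; activation expressed as % of positive control. Top concentration 2 μM.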

SMILES	Emax [1]	IC50 (Glucocorticoid receptor [2])	Emax [3]	IC50 (Glucocorticoid receptor [4])	IC50 [5]	IC50 (Progesterone receptor)	Emax [6]
CC(C)(C[C@@](O)(Cc1cc2ccncc2[nH]1)C(F)(F)F)c1cc(F)ccc1O	68%						
Cc1ccc(F)cc1C(C)(C)CC(O)(Cc1cc2nc(N3CCCC3)ncc2[nH]1)C(F)(F)F (racemic)		0.018 µM	76%	0.13 µM	> 2 µM	> 2 µM	
CC(C)(CC(O)(Cc1cc2ncncc2[nH]1)C(F)(F)F)c1cc(F)ccc1O (racemic)	42%	0.007 µM		0.011 µM	1.15 µM	> 2 µM	
COc1ccc(F)cc1C(C)(C)CC(O)(Cc1cc2ncncc2[nH]1)C(F)(F)F (racemic)		0.009 µM	85%	0.021 µM	> 2 µM	> 2 µM	5%
Cc1ccc(F)cc1C(C)(C)CC(O)(Cc1cc2nccnc2[nH]1)C(F)(F)F (racemic)		0.057 µM		> 2 µM	> 2 µM	> 2 µM	
COc1ccc(-c2cncnc2)cc1C(C)(C)C[C@@](O)(Cc1cc2ccncc2[nH]1)C(F)(F)F	45%						
COc1ccc(F)cc1C(C)(C)CC(O)(Cc1cc2cncnc2[nH]1)C(F)(F)F (racemic)		0.004 µM	82%	0.01 µM	0.16 µM	1.45 µM	
CC(C)(CC(O)(Cc1cc2ncncc2[nH]1)C(F)(F)F)c1ccccc1S(C)(=O)=O (racemic)	43%	0.024 µM	92%	0.021 µM	> 2 µM	> 2 µM	
Cc1ccc(F)cc1C(C)(C)CC(O)(Cc1cc2cnncc2[nH]1)C(F)(F)F (racemic)	81%	0.003 µM		0.005 µM	0.083 µM	0.49 µM	
CC(C)(CC(O)(Cc1cc2ncncc2[nH]1)C(F)(F)F)c1cc(F)cc2c1OCC2 (racemic)	26%	0.007 µM	78%	0.024 µM	1.3 µM	1.4 µM	
Cc1ccc(F)cc1C(C)(C)CC(O)(Cc1cc2nc(C(C)C)ncc2[nH]1)C(F)(F)F (racemic)		0.026 µM	50%	0.56 µM	> 2 µM	> 2 µM	
Cc1ccc(F)cc1C(C)(C)CC(O)(Cc1cc2nc(-c3ccccc3)cnc2[nH]1)C(F)(F)F (configuration not stated)		0.011 µM	82%	0.17 µM	> 2 µM	> 2 µM	
Cc1ccccc1C(C)(C)CC(O)(Cc1cc2ncncc2[nH]1)C(F)(F)F (racemic)		0.013 µM	69%	0.044 µM	1.1 µM	> 2 µM	
Cc1ccc(F)cc1C(C)(C)CC(O)(Cc1cc2nc(N3CCOCC3)ncc2[nH]1)C(F)(F)F (racemic)		0.005 µM	84%	0.015 µM	0.17 µM	1.4 µM	
CC(C)(CC(O)(Cc1cc2ncncc2[nH]1)C(F)(F)F)c1cccc(S(C)(=O)=O)c1 (racemic)		0.84 µM			> 2 µM	> 2 µM	
